For orientation: GI50 means the concentration giving 50% growth inhibition. A higher GI50 goes with lower sensitivity of the cells.

Experimental findings from ChEMBL document CHEMBL4425092, “ent-Labdane Diterpenoids from the Aerial Parts of Eupatorium obtusissmum” (2016) are described below.

Structures are written as SMILES.

Assay type in all cases: functional
The test system of one assay is T47D. Kind of assay: Antiproliferative activity against human T47D cells after 48 hrs by sulforhodamine B assay. In short, it runs like this: (§1)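 Plating was at 5000 cells per well, with 48 h drug exposure starting on day 1, in triplicate, at dilutions spanning 0.001–100 μM. DMSO stocks were 400× the top final concentration, and vehicle controls received 0.25% v/v DMSO. Cells were fixed with cold TCA for 60 min at 4 °C, and growth was measured by SRB. Absorbance at 530 nm was corrected for medium-only blank wells, and GI50 was derived by NCI formulas.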
For orientation: In SRB staining, fixed cells bind dye roughly in proportion to their protein.

Another assay has as its system SW1573. Kind of assay: Antiproliferative activity against human SW1573 cells after 48 hrs by sulforhodamine B assay. The following applies: SW1573, 48 h. In short, it runs like this:
as §1

For the next assay, the system named is A549. Kind of assay: Antiproliferative activity against human A549 cells after 48 hrs by sulforhodamine B assay. The following applies: A549, 48 h. In short, it runs like this: (§2)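 Cells seeded at 2500 per well and treated from day 1 after plating for 48 h, in triplicate, at dilutions over 0.001–100 μM. Stocks were made in DMSO at 400× the top final concentration, and vehicle controls received 0.25% v/v DMSO. Cells were fixed with ice-cold TCA for 60 min at 4 °C, then stained with SRB. OD was read at 530 nm, corrected for medium-only background, and GI50 was calculated by NCI formulas.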

A further assay relates to WiDr. Kind of assay: Antiproliferative activity against human WiDr cells after 48 hrs by sulforhodamine B assay. In short, it runs like this:
as §1

The subject of a further assay is HBL-100. Kind of assay: Antiproliferative activity against human HBL100 cells after 48 hrs by sulforhodamine B assay. The following applies: HBL-100, 48 h. In short, it runs like this:
as §2

In a further assay the test system is HeLa. Kind of assay: Antiproliferative activity against human HeLa cells after 48 hrs by sulforhodamine B assay. In a few lines:
as §2

`CC1=CC(=O)O[C@H]1C[C@@H]1[C@@H](C)C(=O)C[C@@H]2C(C)(C)[C@@H](O)CC[C@@]12C`: the GI50 in the assay on T47D, in the assay with SW1573, in the assay with A549, in the assay with WiDr, in the assay with HBL-100 and in the assay on HeLa was more than 100 µM throughout.
Turning to `C=C1[C@@H](OC(C)=O)C[C@@H]2C(C)(C)[C@@H](O)CC[C@@]2(C)[C@@H]1C[C@H]1OC(=O)C=C1C`, the GI50 with T47D stood at 24 µM; in the assay with SW1573 it was 57 µM; in the assay on A549, 23 µM; in the assay on WiDr it was 32 µM; in the assay on HBL-100, 35 µM; in the assay on HeLa, 19 µM.
As for `CC1=CC(=O)O[C@@H]1C[C@@H]1[C@@H](C)C(=O)C[C@@H]2C(C)(C)[C@@H](O)CC[C@@]12C`, the GI50 in the assay with T47D, in the assay with SW1573, in the assay with A549, in the assay with WiDr, in the assay on HBL-100 and in the assay with HeLa was more than 100 µM in each case.
For `CC1=CC(=O)O[C@@H]1C[C@@H]1[C@@H](C)C(=O)C[C@@H]2C(C)(C)[C@H](O)CC[C@@]12C`, the GI50 in the assay on T47D, in the assay on SW1573, in the assay on A549, in the assay with WiDr, in the assay on HBL-100 and with HeLa was more than 100 µM throughout.
Turning to `C=C1CC[C@@H]2C(C)(C)[C@H](O)CC[C@@]2(C)[C@@H]1C[C@H]1OC(=O)C=C1C`, the GI50 in the assay on T47D is more than 100 µM; in the assay with SW1573 it was more than 100 µM; in the assay on A549 it was 59 µM; with WiDr, more than 100 µM; with HBL-100, more than 100 µM; with HeLa, 62 µM.
Take `COc1cc([C@@H]2c3cc4c(cc3[C@@H](O[C@@H]3O[C@@H]5CO[C@@H](C)O[C@H]5[C@H](O)[C@H]3O)[C@H]3COC(=O)[C@H]23)OCO4)cc(OC)c1O` [ETOPOSIDE]: the GI50 in the assay with T47D worked out at 22 µM; in the assay on SW1573 it was 15 µM; in the assay on A549, 0.7 µM; in the assay with WiDr it was 23 µM; in the assay with HBL-100 it was 2.3 µM; in the assay with HeLa, 3 µM.
As to `C=C1CC[C@@H]2C(C)(C)[C@@H](O)CC[C@@]2(C)[C@@H]1C[C@H]1OC(=O)C=C1C`, the GI50 in the assay with T47D is more than 100 µM; in the assay on SW1573, more than 100 µM; with A549, 44 µM; in the assay on WiDr it was more than 100 µM; in the assay with HBL-100, more than 100 µM; in the assay on HeLa, 62 µM.
